Source: paper PMC7745752 (The Journal of General Physiology, 2020)
Substitutions are numbered along the chain they refer to.

Legend:
WT mouse TRPV3 [1] = target: T1, WT mouse TRPV3 (Mus musculus, UniProt Q8K424); assay: cell-based Ca2+ assay; conditions: pH 7.4 vs pH 5.6
T1 sequence (Q8K424 1-791): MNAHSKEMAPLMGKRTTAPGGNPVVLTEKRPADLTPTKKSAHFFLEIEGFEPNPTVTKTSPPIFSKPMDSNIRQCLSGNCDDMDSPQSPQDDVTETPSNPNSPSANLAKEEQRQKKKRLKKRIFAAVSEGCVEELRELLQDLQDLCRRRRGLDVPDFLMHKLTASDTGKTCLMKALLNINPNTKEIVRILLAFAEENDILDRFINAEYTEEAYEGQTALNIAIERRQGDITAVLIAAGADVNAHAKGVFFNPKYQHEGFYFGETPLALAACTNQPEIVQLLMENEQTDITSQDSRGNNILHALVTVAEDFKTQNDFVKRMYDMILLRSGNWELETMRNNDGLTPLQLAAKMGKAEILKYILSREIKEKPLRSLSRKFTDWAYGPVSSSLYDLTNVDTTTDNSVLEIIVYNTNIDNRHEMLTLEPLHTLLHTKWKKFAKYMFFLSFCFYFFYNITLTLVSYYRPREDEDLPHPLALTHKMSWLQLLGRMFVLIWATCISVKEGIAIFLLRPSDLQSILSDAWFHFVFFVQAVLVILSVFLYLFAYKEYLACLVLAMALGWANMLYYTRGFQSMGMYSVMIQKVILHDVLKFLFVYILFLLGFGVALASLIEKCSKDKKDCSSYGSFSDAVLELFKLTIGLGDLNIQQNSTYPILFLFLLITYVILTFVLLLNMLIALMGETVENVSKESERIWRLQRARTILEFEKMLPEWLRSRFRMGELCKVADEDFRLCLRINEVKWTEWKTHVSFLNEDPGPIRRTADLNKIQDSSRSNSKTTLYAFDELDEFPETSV
Procedure, shortened: (§1)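 Mouse TRPV3 (WT or mutant) was transfected into HEK293 cells in 96-well plates. Cells were loaded with 5 µM Fluo-4/AM, 0.02% Pluronic F-127 and 0.1% BSA in HEPES ECS (pH 7.4) at 37°C for 60 min, with 2 mM probenecid throughout. 2-APB was added once per well in ECS, or in Mes acidic solution giving final pH 5.6. AUC was normalized to the plate maximum, and EC50 at each pH came from a Hill fit.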

[2] = target: T2, TRPV3 E682Q/E689Q/D727N (QQN) (Mus musculus, UniProt Q8K424, D727N/E682Q/E689Q); assay: cell-based Ca2+ assay
T2 sequence (Q8K424 1-791 E682Q/E689Q/D727N): T1 sequence (Q8K424 1-791) with E682Q, E689Q, D727N
Procedure, shortened: as §1

[3] = system: TRPV3 C-terminal double and triple mutants (E682Q, E689Q, D727N combinations); assay: cell-based Ca2+ assay; design: species or system mouse; conditions: pH 7.4 vs pH 5.6
Procedure, shortened: as §1

TRPV3 E631A = target: T3, TRPV3 E631A (Mus musculus, UniProt Q8K424, E631A); assay: whole-cell voltage-clamp recording in transfected HEK293 cells; assay type: cell-based; conditions: n = 3
T3 sequence (Q8K424 1-791 E631A): T1 sequence (Q8K424 1-791) with E631A
Procedure, shortened: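 Whole-cell clamp at 22–24°C of HEK293 cells transiently expressing mutant mouse TRPV3. Pipette: 140 mM CsCl, 1 EGTA, pH 7.2. Bath: nominally Ca2+-free. 30 µM 2-APB was perfused at pHe 7.4, then in pH 5.0 Mes-buffered solution. Ramps ran −100 to +100 mV over 200 ms every second from 0 mV holding. Current ratio pHe 5.0/7.4 was taken at ±100 mV.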

[4] = target: T2, TRPV3 E682Q/E689Q/D727N (QQN); assay: whole-cell voltage-clamp recording in transfected HEK293 cells; assay type: cell-based
TRPV3 E682Q/D727N = target: T4, TRPV3 E682Q/D727N (Mus musculus, UniProt Q8K424, D727N/E682Q); assay: cell-based Ca2+ assay
T4 sequence (Q8K424 1-791 E682Q/D727N): T1 sequence (Q8K424 1-791) with E682Q, D727N
Procedure, shortened: (§2)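 Ca2+ plate assay with FlexStation in HEK293 cells transiently expressing mutant mouse TRPV3. Fluo-4/AM loading was 5 µM for 60 min at 37°C in pH 7.4 ECS with probenecid; cells were then washed. Agonist was delivered robotically at varied concentrations, each well dosed once. Read-out was ex 494/em 525 nm at 0.67 Hz. AUC was normalized to the plate maximum, and EC50 was obtained by Hill fitting.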

TRPV3 E689Q/D727N = target: T5, TRPV3 E689Q/D727N (Mus musculus, UniProt Q8K424, D727N/E689Q); assay: cell-based Ca2+ assay
T5 sequence (Q8K424 1-791 E689Q/D727N): T1 sequence (Q8K424 1-791) with E689Q, D727N
Procedure, shortened: as §2

WT mouse TRPV3 [5] = target: T1, WT mouse TRPV3; assay: whole-cell voltage-clamp recording in transfected HEK293 cells; assay type: cell-based; conditions: 300 µM carvacrol; for repeated stimulations needed to approach the maximal response: 30-s applications
Procedure, shortened: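 Sensitization by intracellular pH: 300 µM carvacrol was applied repeatedly in whole-cell mode to HEK293 cells expressing mouse TRPV3. External solution was pH 7.4, nominally Ca2+-free. pHi was set to 7.2, 6.5 or 6.0 by CsCl/EGTA pipette solutions. The stimulation reaching maximal response was noted. Temperature was 22–24°C.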

Compound | ratio for 2-APB EC50 values obtained at pH 7.4 and pH 5.6 (WT mouse TRPV3 [1]) | ratio for 2-APB EC50 values obtained at pH 7.4 and pH 5.6 ([2]; pH 7.4 vs pH 5.6) | ratio for 2-APB EC50 values obtained at pH 7.4 and pH 5.6 [3] | 5.0:7.4 pH ratio of 2-APB-evoked current (TRPV3 E631A; +100 mV) | 5.0:7.4 pH ratio of 2-APB-evoked current (TRPV3 E631A; −100 mV) | delay in current development after the addition of 2-APB ([4]; 5 µM 2-APB, pHe 6.5, nominally Ca2+-free bath) [s] | EC50 (TRPV3 E682Q/D727N) [µM] | EC50 (TRPV3 E689Q/D727N) [µM] | EC50 [2] [µM] | repeated stimulations needed to approach the maximal response (WT mouse TRPV3 [5]; pHi 6.0, external pH 7.4) | repeated stimulations needed to approach the maximal response (WT mouse TRPV3 [5]; pHi 7.2, external pH 7.4) | decrease of carvacrol-evoked TRPV3 current by pH 5.5 compared with pH 7.4 (WT mouse TRPV3 [5]; presensitized cells, +80 mV, nominally Ca2+-free bath) [%] | stimulation at which the highest level of response was reached ([4]; 300 µM carvacrol, 30-s applications, pHi 7.2, external pH 7.4)
NCCOB(c1ccccc1)c1ccccc1 [2-APB, 2-aminoethoxydiphenyl borate] | ~15 | 0.92 | < 4.6 | 0.98 ± 0.09 | 1.02 ± 0.03 | ~30 | – | – | – | – | – | – | –
Cc1ccc(C(C)C)cc1O [carvacrol] | – | – | – | – | – | – | 197 ± 7.8 | 60.2 ± 3.2 | 119 ± 7.6 | five | ~14 | ~50 | first stimulation
